Assay [1] deals with Rattus norvegicus. The assay can be described thus: Antiinflammatory activity of compound expressed as percentage inhibition of carrageenan edema 4 hr after an oral dose of 33 mg/kg. The assay is classed as functional. In a few lines: (§1)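 Rat carrageenan paw edema, subplantar carrageenan injection, per Winter et al. Oral dosing in water with 4% polyethylene glycol and 0.2% Tween 80, dilute NaOH added as needed to dissolve. Six rats per treated group, eight per vehicle-only or phenylbutazone group, run concurrently. Read-out is mean % inhibition of edema 4 h after the dose versus vehicle controls.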
In general terms: Carrageenan injected into the paw causes an acute inflammation.

Assay [2] has as its system Rattus norvegicus. The assay can be described thus: Antiinflammatory activity of compound expressed as percentage inhibition of carrageenan edema 4 hr after an oral dose of 10 mg/kg. In kind it is functional. In a few lines: as §1
The test system of assay [3] is Rattus norvegicus. The assay can be described thus: Antiinflammatory activity of compound expressed as percentage inhibition of carrageenan edema 4 hr after an oral dose of 10 mg/kg; Not available. The assay is classed as functional, organism-based. On the set-up: dose 10 mg/kg. In a few lines:
as §1

Activity calls are given as the source filed them. The calls are words filed in the database; no cut-off is given here.

As usually defined, the inhibition in vivo is the share of the control response that was lost under treatment.

For the compound `CN1C(=O)c2ccccc2S1(=O)=O`, the inhibition in vivo at 33 mg/kg in the assay on Rattus norvegicus [1] is 12%.

The compound `CN1C(C(=O)Nc2ccccn2)=C(O)c2ccccc2S1(=O)=O` [PIROXICAM] showed an inhibition in vivo at 33 mg/kg with Rattus norvegicus [1] of 75%. The compound further had an inhibition in vivo at 10 mg/kg in the assay with Rattus norvegicus [2] of 67%.

In the case of `CN1C(C(=O)Nc2cccc(O)n2)=C(O)c2ccccc2S1(=O)=O`, testing at 33 mg/kg in the assay on Rattus norvegicus [1] gave an inhibition in vivo of 40%. Also, testing at 10 mg/kg with Rattus norvegicus [2] gave an inhibition in vivo of 31%.

In the assay with Rattus norvegicus [1], `CN1C(C(=O)Nc2cc(O)ccn2)=C(O)c2ccccc2S1(=O)=O` displayed an inhibition in vivo at 33 mg/kg of 24%. Also, at 10 mg/kg the inhibition in vivo in the assay with Rattus norvegicus [2] was 10%.

Take `CCCCC1C(=O)N(c2ccccc2)N(c2ccccc2)C1=O` [PHENYLBUTAZONE]: at 33 mg/kg the inhibition in vivo in the assay on Rattus norvegicus [1] was 50%. For the same compound, the inhibition in vivo at 10 mg/kg with Rattus norvegicus [2] came out at 35%.

Regarding `CN1C(C(=O)O)=C(O)c2ccccc2S1(=O)=O`, in the assay with Rattus norvegicus [1], the inhibition in vivo at 33 mg/kg came out at 0%.

Regarding `CN1c2c(n3ccccc3nc2=O)-c2ccccc2S1(=O)=O`, in the assay on Rattus norvegicus [1], at 33 mg/kg the inhibition in vivo was 46%. Further, at 10 mg/kg the inhibition in vivo in the assay on Rattus norvegicus [2] was 38%.

In turn, `O=C1NS(=O)(=O)c2ccccc21` [SACCHARIN] registered an inhibition in vivo at 33 mg/kg in the assay with Rattus norvegicus [1] of 0%.

As to `CN1CC(=O)c2ccccc2S1(=O)=O`, the inhibition in vivo at 33 mg/kg in the assay on Rattus norvegicus [1] was determined as 8%. The inhibition result in the assay on Rattus norvegicus [3] is “inactive”.

The compound `CN1C(C(=O)Nc2ncccc2O)=C(O)c2ccccc2S1(=O)=O` displayed an inhibition in vivo at 33 mg/kg with Rattus norvegicus [1] of 41%. In the assay with Rattus norvegicus [2], this compound yielded an inhibition in vivo at 10 mg/kg of 13%.

Regarding `CN1C(C(=O)Nc2ccc(O)cn2)=C(O)c2ccccc2S1(=O)=O` [HYDROXY PIROXICAM METABOLITE], in the assay on Rattus norvegicus [1], testing at 33 mg/kg gave an inhibition in vivo of 17%. At 10 mg/kg the inhibition in vivo in the assay with Rattus norvegicus [2] was 15%.
